In ChEMBL document CHEMBL4017549, “Structural Basis of Inhibition of ERα-Coactivator Interaction by High-Affinity N-Terminus Isoaspartic Acid Tethered Helical Peptides” (J Med Chem, 2017):
pKd: −log10 of the molar value.

Assays:
[1] = Drug uptake in human MCF7 cells assessed per million cells at 5 uM after 3 hrs by FACS analysis; type: ADME, cell-based; conditions: mcf7, 3 h
How it was run: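 Adherent cells seeded overnight, then exposed to 5 μM FITC-labelled peptide or DMSO in FBS-free medium, 3 h, 37 °C. After PBS washes (three), about 10000 cells per sample analysed by flow cytometry; mean cellular fluorescence intensity calculated. More than two independent experiments, SEM.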

Estrogen receptor beta = Estrogen receptor beta (Homo sapiens, UniProt Q92731); assay: Binding affinity to recombinant human GFP-fused ERbeta LBD (259 to 498 residues) expressed in Escherichia coli BL21(DE3) after 40 mins in presence of 17beta-estradiol by fluorescence polarization assay
How it was run: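 FITC-labelled peptide at 10 nM final, titrated with increasing purified LBD (ERβ LBD carrying C334S, C369S, C481S) in 20 mM Tris-HCl pH 8.0, 150 mM NaCl, 5% glycerol, 1 mM TCEP with 10 μM 17β-estradiol. Incubated 40 min in the dark, polarization read at 298 K (ex 480/em 535 nm). KD from nonlinear regression of polarization versus protein concentration.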

Vitamin D3 receptor = biological target: T1, Vitamin D3 receptor (Homo sapiens, UniProt P11473); assay: Binding affinity to recombinant human GST-tagged VDR LBD (156 to 453 residues) expressed in Echerichia coli BL21 star (DE3) after 40 mins in presence of vitamin D3 by fluorescence polarization assay
T1 sequence (P11473 whole entry): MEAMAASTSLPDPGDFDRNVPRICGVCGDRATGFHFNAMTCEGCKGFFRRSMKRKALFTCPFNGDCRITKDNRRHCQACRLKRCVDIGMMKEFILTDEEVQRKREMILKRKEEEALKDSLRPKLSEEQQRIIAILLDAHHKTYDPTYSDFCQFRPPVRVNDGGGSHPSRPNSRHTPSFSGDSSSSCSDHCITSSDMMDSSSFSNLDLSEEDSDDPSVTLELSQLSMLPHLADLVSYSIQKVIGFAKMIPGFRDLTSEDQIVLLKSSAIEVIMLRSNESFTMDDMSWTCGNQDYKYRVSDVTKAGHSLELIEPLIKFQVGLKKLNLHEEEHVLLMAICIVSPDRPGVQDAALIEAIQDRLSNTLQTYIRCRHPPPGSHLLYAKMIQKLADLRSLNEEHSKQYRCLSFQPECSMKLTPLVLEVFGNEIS
How it was run: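 GST-VDR LBD titrated into 10 nM final FITC-labelled peptide in 20 mM Tris-HCl pH 8.0, 150 mM NaCl, 5% glycerol, 1 mM TCEP containing 10 μM vitamin D3. 40 min dark incubation, polarization at 298 K (ex 480/em 535 nm). KD by nonlinear regression.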

Homo sapiens = species: Homo sapiens; assay: Selectivity ratio of Kd for recombinant human ERbeta LBD (259 to 498 residues) to Kd for recombinant human ERalpha LBD (301 to 553 residues)
How it was run: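 Ratio of KD values, each from fluorescence polarization of 10 nM FITC-peptide titrated with the respective LBD after 40 min in the dark at 298 K, with the matching ligand in buffer (10 μM 17β-estradiol, progesterone or vitamin D3).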

Sequence of Estrogen receptor beta (Q92731 whole entry, the tested form may be a part): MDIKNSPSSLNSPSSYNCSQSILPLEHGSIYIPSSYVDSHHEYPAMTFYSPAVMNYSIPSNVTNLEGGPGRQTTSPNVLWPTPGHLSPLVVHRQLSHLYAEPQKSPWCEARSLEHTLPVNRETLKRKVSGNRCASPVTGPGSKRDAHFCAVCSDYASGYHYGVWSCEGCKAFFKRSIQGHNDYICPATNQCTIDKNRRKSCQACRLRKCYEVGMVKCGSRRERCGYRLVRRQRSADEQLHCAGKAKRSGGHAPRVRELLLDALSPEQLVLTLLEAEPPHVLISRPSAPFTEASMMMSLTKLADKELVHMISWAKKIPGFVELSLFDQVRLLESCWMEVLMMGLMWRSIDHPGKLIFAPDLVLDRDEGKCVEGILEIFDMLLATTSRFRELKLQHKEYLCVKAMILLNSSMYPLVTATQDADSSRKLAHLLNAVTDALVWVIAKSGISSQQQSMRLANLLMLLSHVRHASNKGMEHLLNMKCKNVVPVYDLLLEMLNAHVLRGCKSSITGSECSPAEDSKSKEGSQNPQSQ

Drug uptake [1]: Active
pKd (Estrogen receptor beta): 6.53
pKd (Vitamin D3 receptor): < 5.70
Selectivity ratio (Homo sapiens): 4.4
Compound: CC[C@H](C)[C@@H]1NC(=O)C[C@H](NC(=O)[C@H](CCCNC(=N)N)NC(=O)CCNC(=S)Nc2ccc3c(c2)C(=O)OC32c3ccc(O)cc3Oc3cc(O)ccc32)C(=O)NCC(C(=O)N[C@@H](CCCNC(=N)N)C(=O)NC(CC(C)(C)C)C(=O)NC(CC(C)(C)C)C(=O)N[C@@H](CCC(N)=O)C(N)=O)NC(=O)C(CC(C)(C)C)NC1=O (some centres undefined)
